sPLA2-III inh: Inhibits HGIII-sPLA2 liposome hydrolysis, primary screen; Q9NZ20; QFRET BODIPY PC-A2 liposome hydrolysis, fluorescence; 370,000 tested, 0.56% active; inhibition, % at 12.2 µM;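 active = inhibition above mean plus 3 SD of compounds lying within the high and low control bounds, cut at about 19% in these data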
Target sequence (Q9NZ20 whole entry, looked up): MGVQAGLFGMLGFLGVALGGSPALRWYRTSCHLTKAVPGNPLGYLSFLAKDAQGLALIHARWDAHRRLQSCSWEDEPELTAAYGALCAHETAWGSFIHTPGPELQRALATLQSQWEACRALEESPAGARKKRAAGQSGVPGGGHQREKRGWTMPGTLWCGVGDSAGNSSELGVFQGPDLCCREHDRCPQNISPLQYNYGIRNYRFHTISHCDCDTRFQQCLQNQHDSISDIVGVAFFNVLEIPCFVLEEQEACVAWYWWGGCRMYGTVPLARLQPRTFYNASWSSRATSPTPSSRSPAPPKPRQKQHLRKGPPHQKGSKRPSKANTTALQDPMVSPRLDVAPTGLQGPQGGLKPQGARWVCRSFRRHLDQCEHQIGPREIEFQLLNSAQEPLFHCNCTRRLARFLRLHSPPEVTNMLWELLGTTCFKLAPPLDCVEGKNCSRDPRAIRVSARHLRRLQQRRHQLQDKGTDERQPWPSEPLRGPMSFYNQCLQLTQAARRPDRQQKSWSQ
MT1-MMP act inh: inhibitors of human MT1-MMP activation. P50281. HT1080 RFP-PRO-GFP cells, GFP/RFP ratio fluorescence, overnight; percent of plate control window, DMSO zero. GFP/RFP ratio change, % at 20 µM. 360,000 tested, 0.061% active. AID 651647;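 active = GFP/RFP ratio change of at least 30% with cell ATP level not reduced by more than half and red fluorescence within 50% of control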
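Test system: HT1080 cells expressing an RFP-PRO-GFP fluorescent reporter construct / Compound dosing: single-point 20 µM compound, 1% DMSO / Schedule: cells overnight before dosing, compound overnight, 37 °C, 5% CO2 / Evaluation: GFP/RFP fluorescence ratio / Control set: DMSO and RFP-L50D-GFP cell wells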
Efflux pump mplx: antifungal efflux pump inhibition, Nile Red retention | S. cerevisiae Candida pump triplex | inhibition, % at 10 µM | 330,000 tested, 0.44% active;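 active = plate passing quality check with inhibition over a set limit, or well fluorescence over plate mean plus 4 SD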;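 note: Nile Red retained in pooled yeast measured as flow cytometry median fluorescence; higher means more Nile Red kept so more efflux inhibition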
TAG inh: triacylglycerol accumulation inhibition. 230,000 tested, 0.66% active. inhibition, % at 12.5 µM. H9c2 cells, Nile Red lipid (TAG) fluorescence; cells loaded with 200 µM oleic acid;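 active = pattern-corrected inhibition of lipid staining of at least 50% with the nuclear-stain viability signal not falling by more than 50%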
Of the large screens only hits and unclear results are named; the others gave an inactive call. Hits are enriched below; roughly 1.3% of the tested compounds scored in any of these assays.

Cc1ccc(NC(=O)c2ncn(CCCN3CCN(Cc4cccc5ccccc45)CC3)n2)cc1C	none (no result: Efflux pump mplx)
CCCCn1c(=N)n(CC(=O)c2ccc(Br)s2)c2ccccc21	TAG inh 70
O=c1c2[nH]c3ccc(F)cc3c2ncn1CC1CCCO1 (configuration not stated)	none (no result: sPLA2-III inh)
O=S(=O)(c1ccc(Br)cc1)N1CCCN(Cc2ccccc2F)CC1	Efflux pump mplx 6.8 (no result: TAG inh)
CCc1ccc(C(=O)/C=C2\Sc3ccccc3NC2=O)cc1	sPLA2-III inh 41.0 (no result: TAG inh)
CCOCCCNC(=O)c1ccc(Cn2c(=S)[nH]c3c([nH]c4ccc(OC)cc43)c2=O)cc1	none
Cc1ccc2nc(NC(=O)c3ccccn3)sc2c1	none
O=C(N[C@H](C(=O)N1CCC[C@H]1C(=O)NCCc1ccccc1Cl)C1CCCCC1)c1ccc(Cl)c(Cl)c1	none (no result: MT1-MMP act inh, Efflux pump mplx, TAG inh)
COc1ccccc1C1=NOC(COc2ccc3c(C)cc(=O)oc3c2)C1 (configuration not stated)	TAG inh 59.0
Nc1c2ccccc2nc2ccccc12	TAG inh 54
CCOC(=O)c1c(C)[nH]c(C(=O)N/N=C\c2ccccc2O)c1C	none (no result: TAG inh)
Cc1ccc(NS(=O)(=O)c2ccc(C)c(C(=O)N3CCN(C)CC3)c2)cc1	none (no result: TAG inh)
COc1ccccc1-c1nnc(Nc2nc3c(OC)cccc3s2)o1	TAG inh 66.7
O=C(NCCCNc1ccc([N+](=O)[O-])cc1)C(F)(F)F	none
CCOc1ccccc1NC(=O)Cn1nnc(C(=O)NCc2ccco2)c1N	TAG inh 66.2
CC1=C(C(=O)Nc2cccc(C(=O)NC(C)C)c2)SCCO1	none (no result: TAG inh)
O=C(c1ccccc1)c1ccc2nc(-c3ccc(NC(=O)c4ccccc4F)cc3)[nH]c2c1	TAG inh 58
Cc1ccc(-c2cc(C(=O)N/N=C/c3c(C)nn(-c4ccccc4)c3C)[nH]n2)cc1	TAG inh 68.7 (no result: Efflux pump mplx)
O=C(NN1C(=O)/C(=C/C=C/c2ccco2)SC1=S)c1ccccc1O	Efflux pump mplx 2.0
COC(=O)C[C@H]1CC[C@@H]2[C@@H](COc3ccc(NC(=O)Nc4ccccc4OC)cc3C(=O)N2C)O1	none (no result: MT1-MMP act inh, Efflux pump mplx, TAG inh)
O=C(c1ccccc1)c1c2c(cc3sc4ccccc4[n+]13)-c1cccc3cccc-2c13	sPLA2-III inh 23.4 (no result: TAG inh)
CN(C)CC/C=C1\c2ccccc2Sc2cc(F)c(Cl)cc21	TAG inh 62.2
CC[n+]1c(/C=C(\C)Nc2ccccc2)sc2ccccc21	none (no result: TAG inh)
N=c1c(C(=O)NCc2ccc3c(c2)OCO3)cc2c(=O)n3ccccc3nc2n1CC1CCCO1 (configuration not stated)	none (no result: TAG inh)
O=C1/C(=N\S(=O)(=O)c2cccs2)C([n+]2cccc(Cc3ccccc3)c2)=C([O-])c2ccccc21	TAG inh 73.4 (no result: sPLA2-III inh)
Nc1nc(CCl)nc(N(c2ccccc2)c2ccccc2)n1	TAG inh 80.0
Oc1c(C(Nc2nc3ccccc3s2)c2ccco2)ccc2cccnc12 (configuration not stated)	sPLA2-III inh 34 (no result: TAG inh)
O=C(NC1CCCC1)C(c1c[nH]c2ccccc12)N(C(=O)Cn1nnc(-c2ccc(Cl)cc2)n1)c1ccccc1 (configuration not stated)	TAG inh 76.6
Cc1nc2c(c(=O)c3ccccc3n2C)c(=O)n1-c1ccc(F)cc1	none
COc1cc(/C=C2/SC(=Nc3ccc(O)cc3)NC2=O)ccc1O	TAG inh 59
COc1ccc(C2=Nn3c(nnc3-c3ccccc3)SC2)cc1OC	none (no result: TAG inh)
CN(CCOc1ccc(Br)cc1)CC(O)c1ccccc1 (configuration not stated)	Efflux pump mplx 5.3 (no result: TAG inh)
Cc1ccc(S(=O)(=O)NCc2ccc3c(c2)cc(C)n3C)cc1	none
COc1ccc(-c2sc3cc4c(cc3c2C#CC2(N)CCCCC2)OCO4)cc1	TAG inh 59.2
C=C(C)Cn1c2ccc(NC(=O)CCOCC)cc2c(=O)n1C	none (no result: Efflux pump mplx)
OCC1OC(C(N=Nc2ccccc2)=NNc2ccccc2)C(O)C1O (configuration not stated)	sPLA2-III inh 20 (no result: MT1-MMP act inh, Efflux pump mplx, TAG inh)
CCOc1ccc2nc(NC(=O)c3ccccn3)sc2c1	TAG inh 50.9
O=[N+]([O-])c1ccc(N/N=C\c2cccn2-c2ccccc2)nc1	TAG inh 55.6 (no result: MT1-MMP act inh)
Cn1c(=O)n(C)c2cc(NC(=O)c3ccc(F)cc3)ccc21	none

Source: PubChem
